Source: ChEMBL document CHEMBL1157142, “Alkyl deoxy-arabino-hexopyranosides: synthesis, surface properties, and biological activities” (Bioorg Med Chem, 2008)
Values after ≈ are worked out from the molar mass of the structure shown. Active and inactive are the calls of the source. The calls are words filed in the database; no cut-off is given here.

Key:
Enterococcus faecalis [1] = assay: Antimicrobial activity against Enterococcus faecalis ATCC 29212 after 16 to 20 hrs by broth dilution method; format: functional; details: for MIC: Enterococcus faecalis, ATCC 29212
Procedure, shortened: (§1)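 Dilution method used overnight cultures and serial compound dilutions from 500 down to 1.95 µg/mL, with chloramphenicol from 50 to 0.195 µg/mL. Incubation was at 35 °C for 16–20 h, and MIC and MLC were determined. At least three replicates were run. Only compounds giving disk inhibition diameters of 11 mm or more were tested.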

Escherichia coli = assay: Antimicrobial activity against Escherichia coli ATCC 8739 assessed as diameter of the inhibition zone after 24 hrs by paper disk agar diffusion method; format: functional
Procedure, shortened: (§2)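 Overnight cultures were spread on agar: tryptone soy agar for Listeria, azide dextrose agar for Enterococcus, and nutrient agar for the other bacteria. 6.4 mm paper disks each received 300 µg of substance in 15 µL DMSO. Plates were incubated at 37 °C for 24 h and the inhibition-zone diameter measured. Chloramphenicol served as control. At least three replicates were run.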

Bacillus subtilis [2] = assay: Antimicrobial activity against Bacillus subtilis ATCC 6633 assessed as diameter of the inhibition zone after 24 hrs by paper disk agar diffusion method; format: functional; procedure, shortened: as §2
Staphylococcus aureus [3] = assay: Antimicrobial activity against Staphylococcus aureus ATCC 25923 assessed as diameter of the inhibition zone after 24 hrs by paper disk agar diffusion method; format: functional; procedure, shortened: as §2
Bacillus cereus [4] = assay: Antimicrobial activity against Bacillus cereus ATCC 11778 after 16 to 20 hrs by broth dilution method; format: functional; details: for MIC: Bacillus cereus, ATCC 11778; procedure, shortened: as §1
Pyricularia oryzae = assay: Antimicrobial activity against Pyricularia oryzae DSMZ 62938 assessed as diameter of the inhibition zone after 48 hrs by paper disk agar diffusion method; format: functional
Procedure, shortened: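 Overnight culture spread on potato dextrose agar; 6.4 mm paper disks loaded with compound dissolved in DMSO. […] served as the reference control. Plates incubated at 25 °C for 48 h, then the diameter of the inhibition zone was measured in mm. At least three replicates.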

Bacillus cereus [5] = assay: Antimicrobial activity against Bacillus cereus ATCC 11778 after 1 year; format: functional, organism-based
Salmonella enteritidis = assay: Antimicrobial activity against Salmonella enteritidis ATCC 13076 assessed as diameter of the inhibition zone after 24 hrs by paper disk agar diffusion method; format: functional, Salmonella enterica subsp. enterica serovar Enteritidis; procedure, shortened: as §2
Listeria monocytogenes [6] = assay: Antimicrobial activity against Listeria monocytogenes ATCC 7644 after 16 to 20 hrs by broth dilution method; format: functional; details: for MIC: Listeria monocytogenes, ATCC 7644; procedure, shortened: as §1
Aspergillus niger = assay: Antimicrobial activity against Aspergillus niger ATCC 16404 assessed as diameter of the inhibition zone after 48 hrs by paper disk agar diffusion method; format: functional
Procedure, shortened: (§3)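 Fungal disk diffusion: overnight cultures were spread on potato dextrose agar. 6.4 mm paper disks each carried 300 µg of substance in 15 µL DMSO. Plates were incubated at 25 °C for 48 h and the inhibition-zone diameter read. Actidione was the control for A. niger and chloramphenicol for C. albicans. At least three replicates were run.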

Pseudomonas aeruginosa = assay: Antimicrobial activity against Pseudomonas aeruginosa ATCC 27853 assessed as diameter of the inhibition zone after 24 hrs by paper disk agar diffusion method; format: functional; procedure, shortened: as §2
Listeria monocytogenes [7] = assay: Antimicrobial activity against Listeria monocytogenes ATCC 7644 assessed as diameter of the inhibition zone after 24 hrs by paper disk agar diffusion method; format: functional; procedure, shortened: as §2
Bacillus cereus [8] = assay: Antimicrobial activity against Bacillus cereus ATCC 11778 assessed as diameter of the inhibition zone after 24 hrs by paper disk agar diffusion method; format: functional; procedure, shortened: as §2
Enterococcus faecalis [9] = assay: Antimicrobial activity against Enterococcus faecalis ATCC 29212 assessed as diameter of the inhibition zone after 24 hrs by paper disk agar diffusion method; format: functional; procedure, shortened: as §2
Candida albicans = assay: Antimicrobial activity against Candida albicans ATCC 10231 assessed as diameter of the inhibition zone after 48 hrs by paper disk agar diffusion method; format: functional; procedure, shortened: as §3
Bacillus subtilis [10] = assay: Antimicrobial activity against Bacillus subtilis ATCC 6633 after 16 to 20 hrs by broth dilution method; format: functional; details: for MIC: Bacillus subtilis, ATCC 6633; procedure, shortened: as §1
[11] = Cytotoxicity against human peripheral blood lymphocytes assessed as mitotic index at 10 ug/mL; details: pbl
Procedure, shortened: (§4)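 Heparinized whole blood from healthy donors was cultured in Ham's F-10 with 15% fetal calf serum, phytohemagglutinin, L-glutamine, streptomycin and penicillin. Compounds at 10 or 100 µg/mL were added after 24 h and culture continued to 48 h. Colcemid (0.5 µg/mL final) was present for the last 3 h. Mitotic index was scored on metaphase spreads at 500×. 2% H2O2 was the positive control.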

[12] = Cytotoxicity against human peripheral blood lymphocytes assessed as mitotic index at 100 ug/mL; details: pbl; procedure, shortened: as §4
Staphylococcus aureus [13] = assay: Antimicrobial activity against Staphylococcus aureus ATCC 25923 after 16 to 20 hrs by broth dilution method; format: functional; details: for MIC: Staphylococcus aureus, ATCC 25923; procedure, shortened: as §1

SMILES | MLC (Enterococcus faecalis [1]) | MIC (Enterococcus faecalis [1]) | inhibition zone (IZ) (Escherichia coli) | inhibition zone (IZ) (Bacillus subtilis [2]) | inhibition zone (IZ) (Staphylococcus aureus [3]) | MLC (Bacillus cereus [4]) | MIC (Bacillus cereus [4]) | inhibition zone (IZ) (Pyricularia oryzae) | inhibition zone (IZ) (Salmonella enteritidis) | MLC (Listeria monocytogenes [6]) | MIC (Listeria monocytogenes [6]) | inhibition zone (IZ) (Aspergillus niger) | inhibition zone (IZ) (Pseudomonas aeruginosa) | inhibition zone (IZ) (Listeria monocytogenes [7]) | inhibition zone (IZ) (Bacillus cereus [8]) | inhibition zone (IZ) (Enterococcus faecalis [9]) | inhibition zone (IZ) (Candida albicans) | MLC (Bacillus subtilis [10]) | MIC (Bacillus subtilis [10]) | MIC (Staphylococcus aureus [13]) | also measured
CCCCCCCCCCCCO[C@H]1C[C@H](O)[C@@H](O)[C@H](C)O1 | >250 µg/mL | 15.6 µg/mL (≈ 49.3 µM) | <6.4 mm | 25 mm | 9 mm | 7.8 µg/mL (≈ 24.6 µM) | 7.8 µg/mL (≈ 24.6 µM) | <6.4 mm | <6.4 mm | 62.5 µg/mL (≈ 197 µM) | 31.3 µg/mL (≈ 98.9 µM) | <6.4 mm | <6.4 mm | 12 mm | 27 mm | 13 mm | <6.4 mm | 15.6 µg/mL (≈ 49.3 µM) | 7.8 µg/mL (≈ 24.6 µM) | – | Activity (Bacillus cereus [5]): Active
CCCCCCCCCCCCO[C@@H]1C[C@H](O)[C@@H](O)[C@H](C)O1 | – | – | <6.4 mm | <6.4 mm | <6.4 mm | – | – | <6.4 mm | <6.4 mm | – | – | <6.4 mm | <6.4 mm | <6.4 mm | <6.4 mm | <6.4 mm | <6.4 mm | – | – | – | –
CCCCCCCCCCCCO[C@H]1C[C@@H](O)[C@H](O)[C@@H](CO)O1 | >500 µg/mL | 31.3 µg/mL (≈ 94.1 µM) | <6.4 mm | 10 mm | <6.4 mm | – | > 500 µg/mL | <6.4 mm | <6.4 mm | >500 µg/mL | 250 µg/mL (≈ 752 µM) | <6.4 mm | <6.4 mm | <6.4 mm | 10 mm | 17 mm | 10 mm | – | > 500 µg/mL | > 500 µg/mL | Activity [11]: 13.5; Activity [12]: 6.75
CCCCCCCCCCCCO[C@@H]1C[C@@H](O)[C@H](O)[C@@H](CO)O1 | – | – | <6.4 mm | 9 mm | <6.4 mm | – | – | <6.4 mm | <6.4 mm | – | – | <6.4 mm | <6.4 mm | 10 mm | <6.4 mm | <6.4 mm | 9 mm | – | – | – | Activity [11]: 13.5; Activity [12]: 7.75
CCCCCCCCO[C@@H]1C[C@@H](O)[C@H](O)[C@@H](CO)O1 | – | – | <6.4 mm | <6.4 mm | <6.4 mm | – | – | <6.4 mm | <6.4 mm | – | – | <6.4 mm | <6.4 mm | <6.4 mm | <6.4 mm | <6.4 mm | <6.4 mm | – | – | – | Activity [11]: 10.75; Activity [12]: 3
CCCCCCCCO[C@H]1C[C@H](O)[C@@H](O)[C@H](C)O1 | – | – | 8 mm | 12 mm | 11 mm | 500 µg/mL (≈ 1920 µM) | 250 µg/mL (≈ 960 µM) | 13 mm | <6.4 mm | – | – | <6.4 mm | 8 mm | 10 mm | 12 mm | 10 mm | 10 mm | >500 µg/mL | 250 µg/mL (≈ 960 µM) | 500 µg/mL (≈ 1920 µM) | MLC (Staphylococcus aureus [13]): 500 µg/mL (≈ 1920 µM)
CCCCCCCCO[C@H]1C[C@@H](O)[C@H](O)[C@@H](CO)O1 | >500 µg/mL | 31.3 µg/mL (≈ 113 µM) | <6.4 mm | 12 mm | <6.4 mm | – | > 500 µg/mL | <6.4 mm | <6.4 mm | – | – | <6.4 mm | <6.4 mm | <6.4 mm | 11 mm | 14 mm | <6.4 mm | – | > 500 µg/mL | – | –
O=C(N[C@H](CO)[C@H](O)c1ccc([N+](=O)[O-])cc1)C(Cl)Cl [CHLORAMPHENICOL] | >50 µg/mL | 6.3 µg/mL (≈ 19.5 µM) | – | – | – | 12.5 µg/mL (≈ 38.7 µM) | 6.3 µg/mL (≈ 19.5 µM) | – | – | >50 µg/mL | 6.3 µg/mL (≈ 19.5 µM) | – | – | – | – | – | – | >50 µg/mL | 3.1 µg/mL (≈ 9.59 µM) | 6.3 µg/mL (≈ 19.5 µM) | MLC (Staphylococcus aureus [13]): >50 µg/mL
CCCCCCCCO[C@@H]1C[C@H](O)[C@@H](O)[C@H](C)O1 | – | – | 9 mm | 10 mm | 12 mm | – | > 500 µg/mL | <6.4 mm | <6.4 mm | – | > 500 µg/mL | <6.4 mm | 9 mm | 10 mm | 12 mm | 9 mm | 11 mm | – | > 500 µg/mL | > 500 µg/mL | –
